This passage reports inhibition results from ChEMBL document CHEMBL2157866, “Virtual screening and computational optimization for the discovery of covalent prolyl oligopeptidase inhibitors with activity in human cells” (J Med Chem, 2012).

The source made the active and inactive calls. No cut-off for these calls is given here. A value given as a limit tells only on which side of the number the result lay.

As a reminder, the inhibition is the change of the read-out against control, counted positive when it falls.

The target of assay [1] is T1, Prolyl endopeptidase (Homo sapiens) (UniProt P48147).
T1 sequence (whole entry): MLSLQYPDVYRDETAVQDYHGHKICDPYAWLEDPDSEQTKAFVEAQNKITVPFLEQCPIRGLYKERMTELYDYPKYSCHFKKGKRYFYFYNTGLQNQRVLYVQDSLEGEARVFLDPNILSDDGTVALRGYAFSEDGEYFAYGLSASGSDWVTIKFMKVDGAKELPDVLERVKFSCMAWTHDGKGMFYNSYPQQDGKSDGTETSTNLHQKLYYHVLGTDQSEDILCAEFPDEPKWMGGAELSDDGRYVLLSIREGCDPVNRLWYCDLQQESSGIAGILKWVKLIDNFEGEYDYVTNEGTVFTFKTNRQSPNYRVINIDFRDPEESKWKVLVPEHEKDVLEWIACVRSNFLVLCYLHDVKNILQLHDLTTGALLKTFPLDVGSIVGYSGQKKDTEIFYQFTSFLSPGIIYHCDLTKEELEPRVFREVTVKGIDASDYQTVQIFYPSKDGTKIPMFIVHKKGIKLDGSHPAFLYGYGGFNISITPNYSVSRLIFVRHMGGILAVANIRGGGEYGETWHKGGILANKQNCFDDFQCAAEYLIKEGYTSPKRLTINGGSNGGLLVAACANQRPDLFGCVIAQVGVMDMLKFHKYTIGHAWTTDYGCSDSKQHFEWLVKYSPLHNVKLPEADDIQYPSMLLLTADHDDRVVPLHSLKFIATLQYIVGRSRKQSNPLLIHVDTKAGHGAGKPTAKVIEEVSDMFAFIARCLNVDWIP
The experiment in a line: Inhibition of POP in intact human LN18 cells using Cbz-Gly-Pro-AMC substrate at 100 uM incubated for 30 mins by fluorimetric assay. Type of assay: cell-based. In a few lines: (§1)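 Intact confluent monolayers kept in PBS pH 7.2–7.4 without detergent, in duplicate wells. Inhibitor added 5–10 min at room temperature before Z-Gly-Pro-AMC at 10 μM final. Fluorescence increase (ex/em 360/460 nm) followed for 30 min at 37 °C. IC50 obtained by plotting residual activity against inhibitor concentration.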

Assay [2] deals with Dipeptidyl peptidase 4 (Homo sapiens) (UniProt P27487). Nature of the assay: Inhibition DPP4 in human LNZ308 cell extracts using Gly-Pro-AMC substrate at 100 uM incubated for 30 mins by fluorimetric assay. In a few lines:
(§2)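 Cells grown to confluence in DMEM with 4.5 g/L glucose (10% FCS for HCEC, 5% FCS for glioblastoma lines), then lysed in PBS with 0.1% Triton X-100. Inhibitor (methanol stock diluted in water) preincubated 5–10 min at room temperature in duplicate wells. Gly-Pro-AMC added at 10 μM final; fluorescence increase (ex/em 360/460 nm) read for 30 min at 37 °C.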

For assay [3] the target is unchanged. Nature of the assay: Inhibition DPP4 in human HCEC cell extracts using Gly-Pro-AMC substrate at 100 uM incubated for 30 mins by fluorimetric assay. In a few lines: as §2
The target of assay [4] is T1, Prolyl endopeptidase (Homo sapiens). The experiment in a line: Inhibition of POP in intact human HCEC cells using Cbz-Gly-Pro-AMC substrate at 100 uM incubated for 30 mins by fluorimetric assay. The class given is cell-based. The method, boiled down: as §1
Assay [5] shares this target. Nature of the assay: Inhibition of POP in human LN229 cell extracts using Cbz-Gly-Pro-AMC substrate at 100 uM incubated for 30 mins by fluorimetric assay. In a few lines: (§3)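 Confluent monolayers (DMEM, 4.5 g/L glucose; 10% FCS for HCEC, 5% FCS for LN18/LN229/LNZ308) lysed in PBS containing 0.1% Triton X-100. Inhibitor preincubated 5–10 min at room temperature in duplicate wells. Z-Gly-Pro-AMC added at 10 μM final; fluorescence (ex/em 360/460 nm) recorded over 30 min at 37 °C. IC50 taken from residual activity plotted against decreasing inhibitor concentrations.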

For assay [6] the target is unchanged. Nature of the assay: Inhibition of POP in human LN18 cell extracts using Cbz-Gly-Pro-AMC substrate at 100 uM incubated for 30 mins by fluorimetric assay. In a few lines:
as §3

Assay [7] shares this target. The experiment in a line: Inhibition of POP in intact human LNZ308 cells using Cbz-Gly-Pro-AMC substrate at 100 uM incubated for 30 mins by fluorimetric assay. Type of assay: cell-based. The method, boiled down:
as §1

For assay [8] the target is unchanged. The experiment in a line: Inhibition of POP in human LNZ308 cell extracts using Cbz-Gly-Pro-AMC substrate at 100 uM incubated for 30 mins by fluorimetric assay. The method, boiled down:
as §3

The target in assay [9] is Dipeptidyl peptidase 4 (Homo sapiens) (UniProt P27487). The experiment in a line: Inhibition DPP4 in human LN18 cell extracts using Gly-Pro-AMC substrate at 100 uM incubated for 30 mins by fluorimetric assay. In a few lines: as §2
Assay [10] addresses T1, Prolyl endopeptidase (Homo sapiens). Nature of the assay: Inhibition of POP in human HCEC cell extracts using Cbz-Gly-Pro-AMC substrate at 100 uM incubated for 30 mins by fluorimetric assay. In a few lines: as §3
For assay [11], the target named is Dipeptidyl peptidase 4 (Homo sapiens) (UniProt P27487). Nature of the assay: Inhibition DPP4 in human LN229 cell extracts using Gly-Pro-AMC substrate at 100 uM incubated for 30 mins by fluorimetric assay. In a few lines:
as §2

The target in assay [12] is T1, Prolyl endopeptidase (Homo sapiens). Nature of the assay: Inhibition of POP in intact human LN229 cells using Cbz-Gly-Pro-AMC substrate at 100 uM incubated for 30 mins by fluorimetric assay. The class given is cell-based. The method, boiled down:
as §1

Assay [13] has as its target Prolyl endopeptidase FAP (Homo sapiens) (UniProt Q12884). The experiment in a line: Inhibition at human recombinant FAPalpha at 100 uM. The method, boiled down:
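Recombinant human FAPα diluted in PBS with 1 mg/mL BSA. Setup as for cell extracts: inhibitor preincubated 5–10 min at room temperature, then Z-Gly-Pro-AMC at 10 μM final. AMC fluorescence (ex/em 360/460 nm) recorded for 30 min at 37 °C.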

Dipeptidyl peptidase 4 (Homo sapiens), sequence (P27487 whole entry, looked up): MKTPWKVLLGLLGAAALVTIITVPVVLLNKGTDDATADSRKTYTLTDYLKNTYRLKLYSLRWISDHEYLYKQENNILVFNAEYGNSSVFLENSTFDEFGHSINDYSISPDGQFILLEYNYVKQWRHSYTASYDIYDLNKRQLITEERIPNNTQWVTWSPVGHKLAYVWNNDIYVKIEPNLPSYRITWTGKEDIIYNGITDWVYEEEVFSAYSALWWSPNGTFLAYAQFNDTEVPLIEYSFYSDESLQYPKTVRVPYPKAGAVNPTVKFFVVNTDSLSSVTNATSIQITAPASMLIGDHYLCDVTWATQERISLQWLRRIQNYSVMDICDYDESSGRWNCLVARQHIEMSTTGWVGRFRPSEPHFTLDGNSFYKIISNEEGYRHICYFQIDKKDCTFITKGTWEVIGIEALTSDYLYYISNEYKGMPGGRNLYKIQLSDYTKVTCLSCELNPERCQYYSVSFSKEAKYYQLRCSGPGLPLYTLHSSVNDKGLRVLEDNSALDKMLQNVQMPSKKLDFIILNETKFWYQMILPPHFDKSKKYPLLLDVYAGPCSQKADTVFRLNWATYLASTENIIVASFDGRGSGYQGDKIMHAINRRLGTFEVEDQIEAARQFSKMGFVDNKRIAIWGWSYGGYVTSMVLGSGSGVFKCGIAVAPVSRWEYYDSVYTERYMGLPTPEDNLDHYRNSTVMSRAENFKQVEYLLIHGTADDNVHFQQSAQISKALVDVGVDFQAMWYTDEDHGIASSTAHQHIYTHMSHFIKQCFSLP
Prolyl endopeptidase FAP (Homo sapiens), sequence (Q12884 whole entry): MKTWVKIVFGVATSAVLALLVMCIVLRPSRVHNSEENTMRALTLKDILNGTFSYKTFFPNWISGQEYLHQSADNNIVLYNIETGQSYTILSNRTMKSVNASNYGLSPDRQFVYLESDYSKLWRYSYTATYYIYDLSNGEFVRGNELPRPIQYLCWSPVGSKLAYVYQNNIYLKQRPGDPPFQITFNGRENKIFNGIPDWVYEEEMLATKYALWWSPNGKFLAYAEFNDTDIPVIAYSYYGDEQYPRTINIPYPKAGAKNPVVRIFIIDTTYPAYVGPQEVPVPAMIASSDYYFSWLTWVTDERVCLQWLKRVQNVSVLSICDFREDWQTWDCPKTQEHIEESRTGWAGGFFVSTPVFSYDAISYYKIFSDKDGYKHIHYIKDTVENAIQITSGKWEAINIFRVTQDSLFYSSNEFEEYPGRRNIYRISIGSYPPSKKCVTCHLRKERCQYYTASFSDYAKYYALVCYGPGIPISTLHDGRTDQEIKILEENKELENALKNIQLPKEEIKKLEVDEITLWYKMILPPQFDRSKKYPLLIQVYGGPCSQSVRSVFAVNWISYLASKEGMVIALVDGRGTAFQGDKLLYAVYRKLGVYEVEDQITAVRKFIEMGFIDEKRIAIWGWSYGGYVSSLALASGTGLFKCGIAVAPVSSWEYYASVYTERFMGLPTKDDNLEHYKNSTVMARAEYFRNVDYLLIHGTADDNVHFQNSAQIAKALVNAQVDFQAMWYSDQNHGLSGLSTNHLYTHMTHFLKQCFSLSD

For the molecule `O=C(NCc1ccccc1)c1ccccc1C(=O)N1CCCCC1`, the inhibition entry in [1], in [2], in assay [3], in assay [4], in assay [7] and in assay [9] was “inactive” each time. Moreover, the inhibition entry in assay [11] and in assay [12] was “inactive” throughout. Further, the inhibition in [5], in assay [6], in [8] and in assay [10] was over 50% each time.

Regarding `N#C[C@@H]1CCCN1C(=O)c1cccc2c1C(=O)N(Cc1ccccc1)C2`, the inhibition entry in assay [2], in [3], in assay [9] and in assay [11] was “inactive” in each case. The inhibition in [13] stood at 28%.

Regarding `N#C[C@@H]1CCCN1C(=O)c1ccccc1C(=O)NCc1ccccc1`, the inhibition entry in assay [2], in assay [3], in [9] and in assay [11] was “inactive” each time. The inhibition in [13] is 34%.

Consider `O=C(NCc1ccccc1)c1ccccc1C(=O)N1CCCC1`, for which the inhibition in [1], in assay [4], in assay [7] and in [12] was over 50% throughout. In addition, the inhibition result in assay [2], in assay [3], in assay [9] and in assay [11] was “inactive” in each case.

For the molecule `O=C(c1cccc2c1C(=O)N(Cc1ccccc1)C2)N1CCCC1`, the inhibition entry in assay [2], in assay [3], in [9] and in assay [11] was “inactive” in each case. In addition, the inhibition in assay [13] was found to be 11%.
